Measurements taken from the array DNA melting data of Ke et al. (doi:10.1101/2024.01.08.574731).

Assays:
[1] = folding enthalpy; higher = less favourable; fluorescence melt of hairpins on a sequencing array, two-state fit; conditions: sodium 0.088 M
Outline: (§1)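 With Cy3 and quencher oligos annealed, library hairpins on a sequenced MiSeq flow cell were imaged for Cy3 fluorescence in 50 mM Na-HEPES pH 8.0, 25 mM NaCl, in 2.5 °C steps up to 60 °C. Melting temperature and folding enthalpy were derived from bootstrapped two-state fits of signals normalised to pre-quench Cy3 and to control constructs. Four replicates were combined by inverse variance, with fitted temperatures raised by 9.35 °C to match UV melts.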

[2] = melting temperature; fluorescence melt of hairpins on a sequencing array, two-state fit, raised by 9.35 °C to match UV melts; conditions: sodium 0.088 M
Outline: as §1

| Sequence | folding enthalpy [1] | Tm [2] |
| --- | --- | --- |
| GTCCACCGAAAGGTAGAC (((.(((....))).))) | -26.4 kcal/mol | 47.4 °C |
| GTATTTCCGAAAGGATAC (((..(((....)))))) | -11.8 kcal/mol | 26 °C |
| GCTCTGGCGAAAGCCAGC (((..(((....)))))) | -6.82 kcal/mol | 31.5 °C |
| GTGCCGGGAAACCGGTAC ((.((((....)))).)) | -30.3 kcal/mol | 57.2 °C |
| GCATTCGGAAACGAGTGC (((.(((....))).))) | -46.7 kcal/mol | 53 °C |
| GCCCAGCCGAAAGGCGGC (((..(((....)))))) | -10.6 kcal/mol | 62.4 °C |
| GTTCTCGAAAGAGATAAC ((((((....)))..))) | -13.9 kcal/mol | 28.8 °C |
| CAGTAGAAATACTG (((((....))))) | -15.3 kcal/mol | 38.6 °C |
| GGATCTGGAAACAGATTC (.(((((....))))).) | -28.9 kcal/mol | 46.2 °C |
| GGCAGCCGAAAGGCCGCC (((.(((....))).))) | -22.3 kcal/mol | 66.9 °C |
| GCGACTAGTCGC ((((....)))) | -28.9 kcal/mol | 65.2 °C |
| GGAGCTCGAAAGAGTCC (((.(((....)))))) | -17.8 kcal/mol | 48.2 °C |
| GTTCCCGAAAGGGCGAAC ((((((....)))..))) | -9.4 kcal/mol | 31.5 °C |
| GCGGAGCGAAAGCGCTGC ((.(.((....)).).)) | -15.2 kcal/mol | 57.1 °C |
| GTTTTATCGAAAGATAAC (((..(((....)))))) | -11.4 kcal/mol | 29.8 °C |
| GCCACCGGAAACGACGGC (((..((....))..))) | -24.9 kcal/mol | 41.4 °C |
| GCCAGGCGAAAGCGGGGC (((..((....))..))) | -23.9 kcal/mol | 63.2 °C |
| GATCTCGGAAACAAGATC (((((.(....).))))) | -15 kcal/mol | 29 °C |
| GTAGTCCCGAAAGGGTAC (((..(((....)))))) | -10.8 kcal/mol | 31.5 °C |
| GTCAGCGAAAGCTTCGAC ((((((....)))..))) | -12 kcal/mol | 32.3 °C |
| GCGCTCGAAAGAGTTCGC ((((((....)))..))) | -22.1 kcal/mol | 43.8 °C |
| GTTCGACCGAAAGGTAAC (((..(((....)))))) | -10.9 kcal/mol | 27.3 °C |
| GGAGATGGAAACGTCTCC (((((.(....).))))) | -36.9 kcal/mol | 49.5 °C |

| Sequence | folding enthalpy [1] | Tm [2] |
| --- | --- | --- |
| GAACTACGAAAGTACTTC (((.(((....))).))) | -9.53 kcal/mol | 25.9 °C |
| GGTCAGCGAAAGCTAACC (((.(((....))).))) | -25.6 kcal/mol | 46.7 °C |
| GACATGAAAATGTC (((((....))))) | -24 kcal/mol | 50.4 °C |
| GCGAGTGGAAACATTCGC ((((.((....)).)))) | -35 kcal/mol | 53.2 °C |
| GTGCTCGCGAAAGCGCAC (((..(((....)))))) | -17.4 kcal/mol | 49.2 °C |
| GAGTTCGGAAACGAATTC ((.((((....)))).)) | -30.8 kcal/mol | 44 °C |
| GGGACCGAAAGGTCGCCC ((((((....)))..))) | -10.3 kcal/mol | 57.5 °C |
| GCAATCGGAAACGATCGC ((.((((....)))).)) | -36.4 kcal/mol | 47.2 °C |
| GGCCGGGGAAACCCGACC ((.((((....)))).)) | -34.5 kcal/mol | 57.2 °C |
| GATCAGATTCCTGATC ((((((....)))))) | -39 kcal/mol | 48.5 °C |
| GCTTACGGAAACGCAAGC ((((.((....)).)))) | -44.1 kcal/mol | 46 °C |
| GTGGTCGAAAGACGTCAC ((((((....)))..))) | -13.5 kcal/mol | 36.2 °C |
| GCCCATGGAAACATGAGC ((.((((....)))).)) | -27.9 kcal/mol | 43.1 °C |
| GAAAAGCGAAAGCTCTTC (((.(((....))).))) | -15.4 kcal/mol | 36.5 °C |
| GCCAGGCGAAAGCAAGGC (((..((....))..))) | -26.5 kcal/mol | 60.6 °C |
| GGCTATGCGAAAGCAGCC (((..(((....)))))) | -27.3 kcal/mol | 55.6 °C |
| GATCGCAGGAGCGATC ((((((....)))))) | -26.6 kcal/mol | 68.3 °C |
| GGTGAGGGAAACTTCGCC ((.((.(....).)).)) | -23.7 kcal/mol | 35.7 °C |
| GTTGCCGAAAGGCGGAAC ((((((....)))..))) | -7.95 kcal/mol | 32.8 °C |
| GCGTTCGAAAGAAGACGC ((((((....)))..))) | -31.8 kcal/mol | 46.9 °C |
| GCCTTAGCGAAAGCTGGC (((..(((....)))))) | -21 kcal/mol | 51.5 °C |
| CGAGTCCGGAAACGGTCG (((..(((....)))))) | -12.3 kcal/mol | 42.4 °C |
| GCATGGCGAAAGCCCGGC ((..(((....)))..)) | -15.7 kcal/mol | 43.3 °C |

| Sequence | folding enthalpy [1] | Tm [2] |
| --- | --- | --- |
| GATCTTCAGAAAGATC ((((((....)))))) | -29.7 kcal/mol | 41.7 °C |
| GCCTATGGAAACACAGGC ((((.((....)).)))) | -31.7 kcal/mol | 40 °C |
| GAGGACGGAAACGCCCTC ((((.((....)).)))) | -47.2 kcal/mol | 51.7 °C |
| GATCGACCTATCGATC ((((((....)))))) | -38.9 kcal/mol | 51 °C |
| GAGATGGGAAACCATCCC (.(((((....))))).) | -13.1 kcal/mol | 38.7 °C |
| GATCCTGCTTAGGATC ((((((....)))))) | -42.9 kcal/mol | 52.4 °C |
| GGTACCGAAAGGTTGACC ((((((....)))..))) | -16.9 kcal/mol | 36 °C |
| GATCATGTACATGATC ((((((....)))))) | -40.7 kcal/mol | 56.5 °C |
| GCGCTGCGAAAGCGGTGC ((.(.((....)).).)) | -31.8 kcal/mol | 66.7 °C |
| GATCTTTCCGAAGATC ((((((....)))))) | -33.1 kcal/mol | 46.4 °C |
| GATCACAAGTGTGATC ((((((....)))))) | -39 kcal/mol | 56.4 °C |
| GCGAAGCCGAAAGGCCGC (((..(((....)))))) | -20.2 kcal/mol | 58.8 °C |
| GCGCCAGGAAACTGGTGC ((.((((....)))).)) | -30.6 kcal/mol | 65 °C |
| GCAAGCCGAAAGGCATGC (((.(((....))).))) | -24.9 kcal/mol | 64 °C |
| GGGGACGAAAGTCTGCCC ((((((....)))..))) | -14.4 kcal/mol | 44.1 °C |
| CGATCGGAAACGACTTCG ((((((....)))..))) | -11.3 kcal/mol | 25.6 °C |
| GAGGTGCGAAAGCAACTC (((.(((....))).))) | -26.2 kcal/mol | 66.5 °C |
| GAATTGGGAAACCAGTTC (((.(((....))).))) | -30.1 kcal/mol | 39.4 °C |
| GATCATGTGGATGATC ((((((....)))))) | -35.2 kcal/mol | 47.3 °C |
| GATCTCAGAGAGATC ((((((...)))))) | -36 kcal/mol | 55.4 °C |
| GCGGATGGAAACGTTCGC (((.(.(....).).))) | -28.2 kcal/mol | 44.1 °C |
| GGTATCGAAAGATATACC ((((((....)))..))) | -19.7 kcal/mol | 34 °C |
| GCTTCAGGAAACTGGAGC (((.(((....))).))) | -38.5 kcal/mol | 49.9 °C |
